Compound activity as filed in PubChem.
A selection follows.
Apaf-1 act = activators of human Apaf-1 apoptosome; O14727; Apaf-1 apoptosome caspase-3 activation, DEVD-Rh110 fluorescence; stronger effect = lower value; activity change, negative = activation, % at 20 µM; 330,000 compounds, 0.31% hits;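 active means activity change at or below -40% at 20 µM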
Target sequence (O14727 whole entry, looked up): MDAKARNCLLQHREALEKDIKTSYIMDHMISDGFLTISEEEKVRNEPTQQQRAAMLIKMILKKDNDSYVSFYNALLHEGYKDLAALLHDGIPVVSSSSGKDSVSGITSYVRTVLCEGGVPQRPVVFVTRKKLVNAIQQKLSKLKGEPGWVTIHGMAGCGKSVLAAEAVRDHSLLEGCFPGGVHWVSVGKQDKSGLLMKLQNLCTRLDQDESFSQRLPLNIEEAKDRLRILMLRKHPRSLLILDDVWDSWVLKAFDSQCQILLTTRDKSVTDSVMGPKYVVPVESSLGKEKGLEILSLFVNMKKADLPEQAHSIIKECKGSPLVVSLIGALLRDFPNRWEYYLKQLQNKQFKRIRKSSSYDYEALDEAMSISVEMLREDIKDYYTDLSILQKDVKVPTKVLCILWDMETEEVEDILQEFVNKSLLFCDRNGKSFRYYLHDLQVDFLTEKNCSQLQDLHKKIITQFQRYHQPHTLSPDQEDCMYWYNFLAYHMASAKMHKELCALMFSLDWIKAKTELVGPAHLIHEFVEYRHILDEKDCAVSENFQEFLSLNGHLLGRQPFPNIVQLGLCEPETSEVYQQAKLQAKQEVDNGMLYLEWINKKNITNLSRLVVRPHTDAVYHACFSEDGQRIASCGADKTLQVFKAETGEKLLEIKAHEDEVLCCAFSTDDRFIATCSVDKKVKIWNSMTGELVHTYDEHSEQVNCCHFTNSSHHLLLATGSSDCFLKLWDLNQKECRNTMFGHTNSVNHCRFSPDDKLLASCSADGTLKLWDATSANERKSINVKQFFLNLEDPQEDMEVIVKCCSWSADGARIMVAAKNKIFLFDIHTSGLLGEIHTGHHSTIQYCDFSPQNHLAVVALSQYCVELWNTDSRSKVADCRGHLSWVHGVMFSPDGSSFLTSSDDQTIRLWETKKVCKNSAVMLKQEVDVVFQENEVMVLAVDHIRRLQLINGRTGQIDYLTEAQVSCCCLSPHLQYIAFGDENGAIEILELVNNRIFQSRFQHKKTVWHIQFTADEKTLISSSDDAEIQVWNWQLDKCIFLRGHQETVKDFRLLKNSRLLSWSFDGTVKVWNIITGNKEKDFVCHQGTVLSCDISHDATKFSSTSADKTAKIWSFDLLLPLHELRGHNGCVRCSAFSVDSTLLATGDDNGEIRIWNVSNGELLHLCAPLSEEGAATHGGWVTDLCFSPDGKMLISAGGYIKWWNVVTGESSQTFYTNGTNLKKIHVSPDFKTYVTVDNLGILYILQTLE
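System: Reconstituted apoptosome of Apaf-1, cytochrome c, caspase-9, procaspase-3 | Reagent: dATP, cytochrome c, and (Z-DEVD)2-Rh110 caspase-3 substrate | Times: 30 min compound preincubation and 50 min reaction, both room temperature | Detection: Caspase-3-released Rh110 fluorescence, 540 nm emission, 480 nm excitation | Measure: Caspase-3 activity via Apaf-1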
Rh110 interf act = Rh110 signal interference in Apaf-1 activator counter-screen; shares compounds with Apaf-1 act; Rh110 fluorescence interference, quenched caspase reaction, Ex480/Em540; fluorescence interference (activity change), % at 20 µM, hits read low; 980 tested, under 10 active;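 active means mean activity change at or below -40% when tested at 20 µM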
Apaf-1 act conf2 = Apaf-1 (human) activation, single-dose confirmed; shares compounds with Apaf-1 act; reconstituted apoptosome caspase-3 activity, DEVD-Rh110 fluorescence; stronger effect = lower value; activity change, negative = activation, % at 20 µM; 980 compounds, 5% hits;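 active means mean activity change at or below -40%, meaning activation of 40% or more, at 20 µM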
Of the large screens only hits and unclear results are named; the others gave an inactive call (follow-up assays come after a bar, where shown).

COC(=O)C1=C(C)N(Cc2ccccc2)C(=NCc2ccc3c(c2)OCO3)N[C@H]1c1ccccc1	none
CCOC(=O)C(NC(=O)c1ccccc1Cl)(Nc1ccc(C(F)(F)F)cc1)C(F)(F)F (stereo unspecified)	Apaf-1 act -406.2 | Rh110 interf act inactive | Apaf-1 act conf2 inactive
COc1cccc(OCC(O)CN2CCN(c3ccccc3)CC2)c1 (stereo unspecified)	none
O=C(c1ccc(OCCN2CCCCC2)cc1)c1c(-c2ccc(O)cc2)sc2cc(O)ccc12	none
C#CCOCCOCCOCCNc1nc(N2CCN(C(=O)CCCCCCCCCCNC(=O)[C@H](CO)n3cc(CCCSC)nn3)CC2)nc(N2CCN(C(=O)CCCCCCCCCCNC(=O)[C@H](CCCN=C(N)N)n3cc(C[C@@H](C)CC)nn3)CC2)n1	none
O=C1O/C(=C\C(=O)N2CCOCC2)c2ccccc21	Apaf-1 act -141 | Rh110 interf act inactive | Apaf-1 act conf2 inactive
COC(=O)c1ccc(-c2ccc(C(c3c(C)[nH][nH]c3=O)c3c(C)[nH][nH]c3=O)o2)cc1	none
Cc1ccccc1Oc1ncnc2oc(-c3ccccc3)cc12	Apaf-1 act -75 | Rh110 interf act inactive | Apaf-1 act conf2 inactive
CCc1ccc2cccc3c2c1N=CN3C	none
Clc1ccc(-c2ccc(CNCC3CCCO3)o2)cc1 (stereo unspecified)	Apaf-1 act -131 | Rh110 interf act inactive | Apaf-1 act conf2 inactive
CCOC(=O)c1ccc(N2CSC3=C(C#N)C(c4ccc(OC)cc4OC)CC(=O)N3C2)cc1 (stereo unspecified)	none
COc1ccccc1CNC(=O)CN1C(=O)NC(c2ccccc2)(c2ccc(C)c(C)c2)C1=O (stereo unspecified)	none
O=C(CSc1nc(=O)n2ccccc2n1)NCc1ccccc1Cl	none
S=C(NCCc1ccc(Cl)cc1)NCc1ccco1	Apaf-1 act -154.0 | Rh110 interf act inactive | Apaf-1 act conf2 inactive
Cc1cccc(-c2cc3c(nn2)-c2ccccc2C3=O)c1	none
N#CC1(NC(=O)COC(=O)c2cc(O)c3ccccc3c2O)CCCCC1	none
Cc1ccc(-c2nn3c(-c4ccco4)nnc3c3ccccc23)cc1S(=O)(=O)NCC1CCCO1 (stereo unspecified)	none
CN(C)CCNC(=O)c1ccc(COc2ccc(Cl)cc2Cl)cc1	none
Cc1cnc(C(=O)Nc2ccc(C)c(S(=O)(=O)N(C)C)c2)cn1	Apaf-1 act -47 | Rh110 interf act inactive | Apaf-1 act conf2 inactive
CCN1CCN(CCNC(=O)c2ccc(/C=C3\Sc4ccccc4N(Cc4ccccc4F)C3=O)cc2)CC1	none
CCn1c(=O)c2cc(C(=O)N(C)c3cc(C)ccc3OC)sc2c2ccccc21	none
CC1CN(C(=O)c2cccc(S(=O)(=O)NCc3ccccc3)c2)CC(C)O1 (stereo unspecified)	none
O=C(Nc1cccc([N+](=O)[O-])c1)Nc1ccc2c(c1)OCCO2	Apaf-1 act -288 | Rh110 interf act inactive | Apaf-1 act conf2 inactive
O=C1C2C3C=CC(C3)C2C(=O)N1CNc1ccc(O)cc1 (stereo unspecified)	none
O=[N+]([O-])c1cc2c(cc1C=Nc1ccccc1)OCO2	none
CCC12CCCN3CCc4c(n(c5ccccc45)C(O)(C(=O)OC)C1)C32 (stereo unspecified)	none
O=C(O)c1ccc(NC2=C/C(=N/S(=O)(=O)c3ccccc3)c3ccccc3C2=O)cc1	none
NS(=O)(=O)c1cccc(NC(=O)CCS(=O)(=O)c2ccc(Cl)cc2)c1	Apaf-1 act -253.5 | Rh110 interf act inactive | Apaf-1 act conf2 inactive
O=C(Nc1ccc2c(c1)OCO2)C1CCCCN1S(=O)(=O)c1ccccc1 (stereo unspecified)	Apaf-1 act -95 | Rh110 interf act inactive | Apaf-1 act conf2 inactive
Cc1cccc(NC(=O)CN2CCN(C(=O)c3oc4c(Cl)cccc4c3C)CC2)c1C	none
O=C(Nc1ccc2nc(-c3ccco3)c(-c3ccco3)nc2c1)NC1CC1	none
Cc1cccc(C)c1NC(=O)CSCC(=O)c1ccc(O)c(O)c1	Apaf-1 act -161 | Rh110 interf act inactive | Apaf-1 act conf2 inactive
COc1ccc(S(=O)(=O)Nc2cc(SCC(=O)O)c(O)c3ccccc23)cc1	none
COC(=O)C1=C(C)N(Cc2ccccc2)C(=NCc2ccc(OC)cc2)N[C@H]1c1cccc(F)c1	none
COc1ccc(/C=C/C(=O)NC(=S)Nc2ccc(S(N)(=O)=O)cc2)cc1	Apaf-1 act -80 | Rh110 interf act inactive | Apaf-1 act conf2 inactive
CCn1nc(C(=O)Nc2ccccc2C)c(Cl)c1Cl	Apaf-1 act -137.0 | Rh110 interf act inactive | Apaf-1 act conf2 inactive
C/C=C(\C)C(=O)NCCN1C2=NC[C@@H](Cc3ccccc3)N2C[C@@H]1Cc1ccc(OC)cc1	none
COC1=C(N)C(=O)c2nc(-c3nc(C(=O)O)c(C)c(-c4ccc(OC)c(OC)c4O)c3N)ccc2C1=O	none
CC12CCC(=O)N1C(C(=O)Nc1ccccc1N1CCCCC1)CS2 (stereo unspecified)	none
N#CCCS(=O)(=O)c1ccc(N)cc1	Apaf-1 act -61.4 | Rh110 interf act inactive | Apaf-1 act conf2 inactive
CCN(CC)CCNC(=O)c1ccc(NC(C)=O)cc1	none
COc1cc2nc(Nc3ccc(C)c(Cl)c3)nc(N)c2cc1OC	none
C#CCOCCOCCOCCNc1nc(N2CCN(C(=O)CCCCCCCCCCNC(=O)[C@@H](CCC(=O)O)n3cc(CCCCCN)nn3)CC2)nc(N2CCN(C(=O)CCCCCCCCCCNC(=O)[C@H](CO)n3cc(CCCCCN)nn3)CC2)n1	none
COc1ccc(C(=O)c2nccc3cc(OC)c(OC)cc23)cc1OC	none
O=C1c2ccccc2C(=O)c2[nH]c(=O)[nH]c21	none
NC(=O)C1CCN(C2=C(NS(=O)(=O)c3ccc(Br)cc3)C(=O)c3ccccc3C2=O)CC1	none
COc1ccc(C(=O)O)cc1NC(=S)NC(=O)CSc1ccc(Cl)cc1	Apaf-1 act -152 | Rh110 interf act inactive | Apaf-1 act conf2 inactive
O=C1Nc2ccccc2N(O)N1c1cc(-c2cccc(Cl)c2)no1	Apaf-1 act -88 | Rh110 interf act inactive | Apaf-1 act conf2 inactive
Cc1ccc(CN(C)C(=O)CSc2nnc3n2CCCCC3)c(C)c1	Apaf-1 act -42 | Rh110 interf act inactive | Apaf-1 act conf2 inactive
CN(Cc1ccccc1)S(=O)(=O)c1cn(C)cn1	Apaf-1 act -113 | Rh110 interf act inactive | Apaf-1 act conf2 inactive
COC(=O)c1cccc(C23CC4(C2)[C@H](CN(CC2CCCCC2)[C@@H]4c2ccccc2)C3c2ccccc2)c1 (stereo partly specified)	none
Cc1cc(NC(=O)CCSc2ccccc2)ccc1Br	Apaf-1 act -65 | Rh110 interf act inactive | Apaf-1 act conf2 inactive
Cc1[nH][nH]c(=O)c1C(c1ccc(-c2ccc(Cl)c(Cl)c2)o1)c1c(C)[nH][nH]c1=O	none
CCn1c(SCC(=O)N/N=C/C=C\c2ccco2)nc2ccccc21	none
CC(=O)Nc1ccc2c(c1)N(C(=O)CN(C)C)c1ccccc1CC2	none
S=C(Nc1ccc2nsnc2c1)N1CCCC1	none
COc1cc(OC)c2c(-c3ccccc3)cc(=O)oc2c1C(CCN1CCOCC1)c1ccc2c(c1)OCO2 (stereo unspecified)	none
Cc1ccccc1C(=O)N1CCC(n2nccc2NC(=O)CCOc2ccccc2)CC1	Apaf-1 act -186.8 | Rh110 interf act inactive | Apaf-1 act conf2 inactive
COc1cccc2c(=O)c3cccc(N)c3[nH]c12	none
Cc1ccc(NC(=S)Nc2cccc3cnccc23)cc1C	none
N=c1n(Cc2ccccc2)c2ccccc2n1CC(O)COc1ccc(Cl)cc1Cl (stereo unspecified)	none
COc1ccc(OCC(NS(=O)(=O)c2ccc(-n3cnnn3)cc2)C(C)C)cc1 (stereo unspecified)	Apaf-1 act -424.1 | Rh110 interf act inactive | Apaf-1 act conf2 inactive
O=C(O)CCC1c2cc3c4cc2OC2Oc5cc6c(cc51)C(CCC(=O)O)c1cc5c7cc1OC(O6)c1cc6cc(c1)Oc1cc(cc(C(=O)O)c1)Oc1cc8cc(c1)C(Oc1cc(c(cc1C5CCC(=O)O)C3CCC(=O)O)OC(O4)c1cc(cc(c1)Oc1cc(cc(C(=O)O)c1)O8)Oc1cc(cc(C(=O)O)c1)Oc1cc(cc2c1)Oc1cc(cc(C(=O)O)c1)O6)O7 (stereo unspecified)	none
